Results from ChEMBL document CHEMBL1153232, “Synthesis and screening of a CaaL peptide library versus FTase reveals a surprising number of substrates” (Bioorg Med Chem Lett, 2010).
The source made the active and inactive calls. The rule behind the calls is not given here. Peptide text beside a SMILES is read from it. * marks the point of attachment. Dansyl = CN(C)c1cccc2c(S(=O)(=O)*)cccc12

What was measured:
[1] = biological target: Protein farnesyltransferase subunit beta (Homo sapiens) (UniProt P49356); test: Activity at FTase assessed as formation of farnesylated peptide after 60 mins by HPLC
How it was run: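 Peptide (3 μM) with 9 μM FPP and recombinant mammalian FTase (0.05 μM), incubated 60 min. HPLC scored conversion to farnesylated peptide: complete; nearly complete; 25% to 50%; less than 25%; no product.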

[2] = biological target: Protein farnesyltransferase subunit beta (Homo sapiens) (UniProt P49356); test: Ratio of kcat to km for FTase in presence of farnesyl diphosphate
How it was run: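 Steady-state kinetics at saturating FPP (10 μM), 0.2-10 μM dansyl peptide, 20-100 nM FTase (at least 5-fold below peptide). Buffer: 50 mM HEPPSO pH 7.8, 5 mM TCEP, 5 mM MgCl2, 25 °C. Peptide preincubated 20 min in buffer, then FTase and FPP added. Fluorescence (ex 340, em 520 nm) followed over time and converted to kcat/KM.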

[3] = biological target: Protein farnesyltransferase subunit beta (Homo sapiens) (UniProt P49356); test: Substrate activity for FTase assessed as increase in fluorescence by spectrofluorimetry in presence of farnesyl diphosphate relative to DnGCVLS; design: concentration or dose not given beside the values

Protein farnesyltransferase subunit beta (Homo sapiens), sequence (P49356 whole entry): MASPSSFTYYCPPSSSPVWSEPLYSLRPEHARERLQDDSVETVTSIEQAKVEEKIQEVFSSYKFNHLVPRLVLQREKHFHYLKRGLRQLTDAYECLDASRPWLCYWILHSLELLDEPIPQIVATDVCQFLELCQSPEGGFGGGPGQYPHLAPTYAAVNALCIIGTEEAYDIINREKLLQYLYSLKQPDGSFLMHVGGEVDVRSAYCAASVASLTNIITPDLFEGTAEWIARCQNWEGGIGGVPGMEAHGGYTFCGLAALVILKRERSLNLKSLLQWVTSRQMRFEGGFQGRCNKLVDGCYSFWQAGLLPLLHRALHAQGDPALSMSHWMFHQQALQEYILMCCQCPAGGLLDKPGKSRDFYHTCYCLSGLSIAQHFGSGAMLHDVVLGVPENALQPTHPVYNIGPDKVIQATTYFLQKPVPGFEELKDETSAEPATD

Row | Structure (SMILES) | Activity [1] | Ratio [2] [mM⁻¹ s⁻¹] | Activity [3] [%]
1 | CC[C@H](C)[C@H](NC(=O)[C@H](C)NC(=O)[C@H](CS)NC(=O)CNS(=O)(=O)c1cccc2c(N(C)C)cccc12)C(=O)N[C@@H](CC(C)C)C(=O)O (Dansyl-GCAIL-OH) | Active | 27 | 71
2 | CC[C@H](C)[C@H](NC(=O)[C@H](CS)NC(=O)[C@H](CS)NC(=O)CNS(=O)(=O)c1cccc2c(N(C)C)cccc12)C(=O)N[C@@H](CC(C)C)C(=O)O (Dansyl-GCCIL-OH) | Active | 23 | 61
3 | CC(C)C[C@H](NC(=O)[C@@H](NC(=O)[C@H](CS)NC(=O)[C@H](CS)NC(=O)CNS(=O)(=O)c1cccc2c(N(C)C)cccc12)C(C)C)C(=O)O (Dansyl-GCCVL-OH) | Active | 7 | 11
4 | CC[C@H](C)[C@H](NC(=O)[C@H](CS)NC(=O)CNS(=O)(=O)c1cccc2c(N(C)C)cccc12)C(=O)N[C@H](C(=O)N[C@@H](CC(C)C)C(=O)O)[C@@H](C)CC (Dansyl-GCIIL-OH) | Active | 43 | 101
5 | CC[C@H](C)[C@H](NC(=O)[C@H](CS)NC(=O)CNS(=O)(=O)c1cccc2c(N(C)C)cccc12)C(=O)N[C@@H](CC(C)C)C(=O)N[C@@H](CC(C)C)C(=O)O (Dansyl-GCILL-OH) | Active | 8 | 15
6 | CSCC[C@H](NC(=O)[C@H](CC(C)C)NC(=O)[C@H](CS)NC(=O)CNS(=O)(=O)c1cccc2c(N(C)C)cccc12)C(=O)N[C@@H](CC(C)C)C(=O)O (Dansyl-GCLML-OH) | Active | 8.1 | 9
7 | CC[C@H](C)[C@H](NC(=O)[C@H](CC(N)=O)NC(=O)[C@H](CS)NC(=O)CNS(=O)(=O)c1cccc2c(N(C)C)cccc12)C(=O)N[C@@H](CC(C)C)C(=O)O (Dansyl-GCNIL-OH) | Active | 12 | 22
8 | CC[C@H](C)[C@H](NC(=O)[C@H](CO)NC(=O)[C@H](CS)NC(=O)CNS(=O)(=O)c1cccc2c(N(C)C)cccc12)C(=O)N[C@@H](CC(C)C)C(=O)O (Dansyl-GCSIL-OH) | Active | 5 | 18
9 | CC[C@H](C)[C@H](NC(=O)[C@@H](NC(=O)[C@H](CS)NC(=O)CNS(=O)(=O)c1cccc2c(N(C)C)cccc12)[C@@H](C)O)C(=O)N[C@@H](CC(C)C)C(=O)O (Dansyl-GCTIL-OH) | Active | 33 | 45
10 | CC[C@H](C)[C@H](NC(=O)[C@@H](NC(=O)[C@H](CS)NC(=O)CNS(=O)(=O)c1cccc2c(N(C)C)cccc12)C(C)C)C(=O)N[C@@H](CC(C)C)C(=O)O (Dansyl-GCVIL-OH) | Active | 47 | 52
